Data from ChEMBL document CHEMBL1135535, “Discovery and optimization of a series of carbazole ureas as NPY5 antagonists for the treatment of obesity” (J Med Chem, 2002).

What was measured:
[1] = Half-life of compound at a dose 30 umol/kg administered orally; format: ADME, organism-based; conditions: in vivo, po
[2] = Percent inhibition of 5-HT2b and adenosine transport at 10 uM Y1, Y2, Y4 and 80 other receptors at > 10 uM; format: functional
In short: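 Selectivity screen with compound tested at 10 µM for binding to 5HT2b receptor and for inhibition of adenosine transport. Y1, Y2, Y4 and 80 other receptors were also screened. Human Y1, Y2 and Y4 membranes came from SK-N-MC cells, KAN-TS cells and stable Y4-expressing CHO cells, using the [125I]PYY filtration binding format.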

[3] = Bioavailability of compound at a dose 30 umol/kg administered orally; format: ADME, organism-based; conditions: eutheria, in vivo, po, at 30 µmol/kg
[4] = Maximum concentration of compound at a dose 30 umol/kg administered orally; format: ADME, organism-based; design: dose 30 umol/kg, route oral; conditions: in vivo, po
[5] = Volume of distribution of compound at a dose 10 umol/kg was administered intravenously; format: ADME, organism-based; conditions: in vivo, iv, read-out: Vss
[6] = Tmax of compound at a dose 30 umol/kg administered orally; format: ADME, organism-based; conditions: in vivo, po
[7] = target: T1, Neuropeptide Y receptor type 5 (Homo sapiens, UniProt Q15761); test: Compound was evaluated for functional antagonism of Neuropeptide Y receptor Y5 activity in cellular Ca flux
T1 sequence (Q15761 whole entry): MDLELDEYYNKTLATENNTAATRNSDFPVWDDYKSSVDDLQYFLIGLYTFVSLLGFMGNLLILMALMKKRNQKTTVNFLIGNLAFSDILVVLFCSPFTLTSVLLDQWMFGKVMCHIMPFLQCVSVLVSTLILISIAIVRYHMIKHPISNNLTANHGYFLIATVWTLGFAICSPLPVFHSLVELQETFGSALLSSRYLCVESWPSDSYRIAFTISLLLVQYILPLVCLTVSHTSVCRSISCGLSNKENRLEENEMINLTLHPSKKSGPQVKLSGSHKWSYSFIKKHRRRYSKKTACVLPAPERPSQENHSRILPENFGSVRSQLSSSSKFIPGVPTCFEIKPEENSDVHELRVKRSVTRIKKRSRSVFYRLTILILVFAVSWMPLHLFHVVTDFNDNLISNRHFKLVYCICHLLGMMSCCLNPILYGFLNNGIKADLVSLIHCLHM

[8] = Clearance level at a dose 10 umol/kg administered intravenously; format: ADME, organism-based; conditions: in vivo, iv
[9] = Half-life of compound at a dose 10 umol/kg was administered intravenously; format: ADME, organism-based; conditions: in vivo, iv
[10] = target: T1, Neuropeptide Y receptor type 5; test: Binding affinity to the human Neuropeptide Y receptor Y5 (NPY5)
In short: (§1)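 Membranes from Hi5 insect cells infected 48 h with baculovirus carrying rat or human NPY-5 receptor, prepared by sonication in hypotonic Tris/EDTA/sucrose buffer and harvested on a 41% sucrose cushion. 0.01 µCi [125I]PYY incubated with membranes and compound in HEPES buffer (CaCl2, MgCl2, 0.5% BSA, pH 7.4) for 2 h at room temperature. Filtered onto PEI-treated GF/C plates, then scintillation counted.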

[11] = target: T1, Neuropeptide Y receptor type 5; test: The compound was evaluated in vitro for: human Neuropeptide Y receptor Y5 functional antagonism
Salmonella typhimurium [12] = test: Ames activity in TA 98+S9, expressed as maximum fold increase in mutation frequency; format: functional, Salmonella enterica subsp. enterica serovar Typhimurium
In short: (§2)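 Salmonella typhimurium TA98 plate incorporation assay with S9 mix. The S9 is the postmitochondrial fraction of livers from Aroclor 1254-treated Sprague–Dawley rats, supplemented with cofactors for NADPH generation. Tested across 6–2000 μg/plate. The value is the maximum increase in mutation frequency relative to background across that dose range.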

Salmonella typhimurium [13] = test: Ames activity in TA 98+S9, expressed as maximum fold increase in mutation frequency; NI means no increase; format: functional, organism-based; conditions: Salmonella enterica subsp. enterica serovar Typhimurium; in short: as §2
Salmonella typhimurium [14] = test: Mutagenicity (Ames activity) for Salmonella Typhimurium TA100 in the presence of rat liver S9 mix, at 3.3 ug/plate conc.; format: functional, Salmonella enterica subsp. enterica serovar Typhimurium
In short: (§3)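 Ames plate incorporation assay with S. typhimurium TA98 and TA100, run as described by Maron and Ames. Metabolic activation used S9 mix from livers of Aroclor 1254-treated Sprague–Dawley rats with an NADPH-generating cofactor system. Test substance given at 3.3–100 µg/plate. Read-out was revertant colonies per plate against a solvent control.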

Salmonella typhimurium [15] = test: Mutagenicity (Ames activity) for Salmonella Typhimurium TA100 in the presence of rat liver S9 mix, at 33 ug/plate conc.; format: functional, Salmonella enterica subsp. enterica serovar Typhimurium; in short: as §3
Salmonella typhimurium [16] = test: Mutagenicity (Ames activity) for Salmonella Typhimurium TA100 in the presence of rat liver S9 mix, at 10 ug/plate conc.; format: functional, Salmonella enterica subsp. enterica serovar Typhimurium; in short: as §3
Salmonella typhimurium [17] = test: Mutagenicity (Ames activity) for Salmonella Typhimurium TA100 in the presence of rat liver S9 mix, at 100 ug/plate conc.; format: functional, Salmonella enterica subsp. enterica serovar Typhimurium; in short: as §3
Salmonella typhimurium [18] = test: Mutagenicity (Ames activity) for Salmonella Typhimurium TA98 in the presence of rat liver S9 mix, at 3.3 ug/plate conc.; format: functional, Salmonella enterica subsp. enterica serovar Typhimurium; in short: as §3
Salmonella typhimurium [19] = test: Mutagenicity (Ames activity) for Salmonella Typhimurium TA98 in the presence of rat liver S9 mix, at 10 ug/plate conc.; format: functional, Salmonella enterica subsp. enterica serovar Typhimurium; in short: as §3
Salmonella typhimurium [20] = test: Mutagenicity (Ames activity) for Salmonella Typhimurium TA98 in the presence of rat liver S9 mix, at 33 ug/plate conc.; format: functional, Salmonella enterica subsp. enterica serovar Typhimurium; in short: as §3
Salmonella typhimurium [21] = test: Mutagenicity (Ames activity) for Salmonella Typhimurium TA98 in the presence of rat liver S9 mix, at 100 ug/plate conc.; format: functional, Salmonella enterica subsp. enterica serovar Typhimurium; in short: as §3
Rattus norvegicus [22] = test: Concentration of compound in rat plasma after oral dosing at 2 mg/kg after 90 min; format: functional, organism-based; design: dose 2 mg/kg
In short: (§4)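 Single oral dose of 2 mg/kg to rats. Plasma, whole brain and CSF concentrations were measured at 90 min.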

Rattus norvegicus [23] = test: Concentration of compound in rat whole brain after oral dosing at 2 mg/kg after 90 min; format: functional, organism-based; design: dose 2 mg/kg; in short: as §4
Rattus norvegicus [24] = test: Concentration of compound in rat CSF after oral dosing at 2 mg/kg after 90 min; format: functional, organism-based; design: dose 2 mg/kg; in short: as §4
[25] = Half life in rat was reported; format: ADME, organism-based; conditions: in vivo
In short: (§5)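 Rats received a DMA:PEG:H2O 1:1:1 solution, iv at 10 µmol/kg and po at 30 µmol/kg. Half-life, Vss, clearance, Cmax, Tmax and oral bioavailability were derived from plasma levels.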

[26] = target: T1, Neuropeptide Y receptor type 5; test: In vitro human Neuropeptide Y receptor Y5 functional antagonism (reporter gene assay)
[27] = target: T2, Neuropeptide Y receptor type 5 (Rattus norvegicus, UniProt Q63634); test: Binding affinity against rat Neuropeptide Y receptor Y5; in short: as §1
T2 sequence (Q63634 whole entry): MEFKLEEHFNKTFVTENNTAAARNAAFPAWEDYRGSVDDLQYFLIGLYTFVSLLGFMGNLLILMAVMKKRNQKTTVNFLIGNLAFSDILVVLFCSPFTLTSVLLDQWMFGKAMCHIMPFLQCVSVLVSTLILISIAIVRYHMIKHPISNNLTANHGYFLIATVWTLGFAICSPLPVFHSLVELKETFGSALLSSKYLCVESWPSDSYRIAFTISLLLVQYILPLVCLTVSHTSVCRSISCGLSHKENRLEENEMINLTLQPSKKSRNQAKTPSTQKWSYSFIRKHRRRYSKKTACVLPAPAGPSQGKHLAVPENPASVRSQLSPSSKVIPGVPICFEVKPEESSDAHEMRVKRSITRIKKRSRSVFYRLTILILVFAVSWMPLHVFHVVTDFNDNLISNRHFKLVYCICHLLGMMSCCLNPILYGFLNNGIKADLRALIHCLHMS

[28] = Compound was evaluated for functional antagonism of NPY activity in cellular Ca flux
[29] = Bioavailability in rat; format: ADME, organism-based; conditions: in vivo, read-out: Bioavailabiility; in short: as §5

Cc1c(NC(=O)N2CCOCC2)ccc2c1c1ccccc1n2C(C)C
half-life [1]: 6.4 h
inhibition [2]: 70%
bioavailability [3]: 76%
Cmax [4]: 35 µM
Vd [5]: 0.41 L/kg
Tmax [6]: 1 h
IC50 [7]: 6 nM
clearance [8]: 1.33 mL/min/kg
half-life [9]: 3.7 h
IC50 [10]: 3 nM
IC50 [11]: 37 nM

CC(C)n1c2ccccc2c2c(F)c(NC(=O)N3CCOCC3)c(F)cc21
IC50 [10]: 12 nM

CCn1c2ccccc2c2cccc(NC(=O)CCc3ccncc3)c21
IC50 [10]: 440 nM

CN(C)S(=O)(=O)n1c2ccccc2c2cc(NC(=O)N3CCOCC3)ccc21
IC50 [10]: 350 nM

Cn1c2ccccc2c2cc(NC(=O)CCc3ccncc3)ccc21
IC50 [10]: 33 nM

Cc1cccc2c3cc(NC(=O)N4CCOCC4)ccc3n(C(C)C)c12
IC50 [10]: 2 nM

CC(C)n1c2ccc(N)cc2c2cc(F)ccc21
Mutation frequency (Salmonella typhimurium [12]): 15

O=C(CSc1ccncc1)Nc1ccc(C(=O)c2ccccc2)cc1
IC50 [10]: 350 nM

Cc1c(N)ccc2c1c1ccccc1n2C(C)C
NI (Salmonella typhimurium [13]): no increase

CCn1c2ccccc2c2cc(N(C)C(=O)CCc3ccncc3)ccc21
IC50 [10]: 2200 nM

Cc1cc2c(cc1N)c1ccccc1n2C(C)C
Mutation frequency (Salmonella typhimurium [12]): 3

CC(=O)n1c2ccccc2c2cc(NC(=O)CCc3ccncc3)ccc21
IC50 [10]: 3 nM

Cc1cccc2c3cc(N)ccc3n(C(C)C)c12
Mutation frequency (Salmonella typhimurium [12]): 6

Cc1c(NC(=O)N2CCOCC2)cc(C)c2c1c1ccccc1n2C(C)C
IC50 [10]: 710 nM

CC(C)c1c(NC(=O)N2CCOCC2)ccc2c1c1ccccc1n2C(C)C
IC50 [10]: 770 nM

CCn1c2ccccc2c2cc(CC(=O)NCc3ccncc3)ccc21
IC50 [10]: 2250 nM

CN(C)S(=O)(=O)n1c2ccccc2c2cc(N)ccc21
Max fold increase (Salmonella typhimurium [12]): 39

CCn1c2ccccc2c2cc(C(=O)NCCc3ccncc3)ccc21
IC50 [10]: 700 nM

CC(C)(C)Cn1c2ccccc2c2cc(N)ccc21
Mutation frequency (Salmonella typhimurium [12]): 5

CS(=O)(=O)n1c2ccccc2c2cc(N)ccc21
Max fold increase (Salmonella typhimurium [12]): 35

CC(C)n1c2ccccc2c2c(F)c(N)c(F)cc21
Mutation frequency (Salmonella typhimurium [12]): 2

O=C(CCc1ccncc1)Nc1ccc2[nH]c3ccccc3c2c1
IC50 [10]: 230 nM

CC(C)c1c(N)ccc2c1c1ccccc1n2C(C)C
NI (Salmonella typhimurium [13]): no increase

Cc1cc2c(c(C)c1NC(=O)N1CCOCC1)c1ccccc1n2C(C)C
IC50 [10]: 390 nM

CCn1c2ccccc2c2cc(N)ccc21
Revertant colonies per plate (Salmonella typhimurium [14]): 192
Mutation frequency (Salmonella typhimurium [12]): 43
Revertant colonies per plate (Salmonella typhimurium [15]): 466
Revertant colonies per plate (Salmonella typhimurium [16]): 358
Revertant colonies per plate (Salmonella typhimurium [17]): 483
Revertant colonies per plate (Salmonella typhimurium [18]): 623
Revertant colonies per plate (Salmonella typhimurium [19]): 1416
Revertant colonies per plate (Salmonella typhimurium [20]): 1227
Revertant colonies per plate (Salmonella typhimurium [21]): 897

CC(C)(C)Cn1c2ccccc2c2cc(NC(=O)N3CCOCC3)ccc21
IC50 [10]: 78 nM

CS(=O)(=O)n1c2ccccc2c2cc(NC(=O)CCc3ccncc3)ccc21
IC50 [10]: 1 nM

CC(C)n1c2ccccc2c2cc(N)c(Cl)cc21
Mutation frequency (Salmonella typhimurium [12]): 43

CN(C)S(=O)(=O)n1c2ccccc2c2cc(NC(=O)CCc3ccncc3)ccc21
IC50 [10]: 8 nM

Nc1ccc2c(c1)c1ccccc1n2C1CCOC1 (configuration not stated)
Mutation frequency (Salmonella typhimurium [12]): 66

CCOc1c(N)ccc2c1c1ccccc1n2C(C)C
NI (Salmonella typhimurium [13]): no increase

CCOc1c(NC(=O)N2CCOCC2)ccc2c1c1ccccc1n2C(C)C
IC50 [10]: 270 nM

CC(C)n1c2ccc(F)cc2c2cc(NC(=O)N3CCOCC3)ccc21
IC50 [10]: 3 nM

CCn1c2ccccc2c2cc(NC(=O)N3CCOCC3)ccc21
Concentration (Rattus norvegicus [22]): 740 nM
Concentration (Rattus norvegicus [23]): 500 nM
Concentration (Rattus norvegicus [24]): 17 nM
IC50 [10]: 7 nM

CC(C)n1c2ccccc2c2cc(NC(=O)CCc3ccncc3)ccc21
IC50 [10]: 1 nM

O=C(CCc1ccncc1)Nc1ccc(C(=O)c2ccccc2)cc1
IC50 [10]: 300 nM

CCn1c2ccccc2c2ccc(NC(=O)CCc3ccncc3)cc21
IC50 [10]: 800 nM

CC(C)n1c2ccccc2c2cc(NC(=O)N3CCOCC3)ccc21
IC50 [10]: 2 nM

Cc1c(N)cc(C)c2c1c1ccccc1n2C(C)C
NI (Salmonella typhimurium [13]): no increase

O=C(Nc1ccc2c(c1)c1ccccc1n2C1CCOC1)N1CCOCC1 (configuration not stated)
IC50 [10]: 40 nM

CCn1c2ccccc2c2cc(CNC(=O)Cc3ccncc3)ccc21
IC50 [10]: 3400 nM

CCn1c2ccccc2c2c(NC(=O)CCc3ccncc3)cccc21
IC50 [10]: > 10000 nM

Cc1cc2c(c(C)c1N)c1ccccc1n2C(C)C
NI (Salmonella typhimurium [13]): no increase

CS(=O)(=O)n1c2ccccc2c2cc(NC(=O)N3CCOCC3)ccc21
IC50 [10]: 15 nM

CC(C)n1c2ccccc2c2cc(N)ccc21
Mutation frequency (Salmonella typhimurium [12]): 3

CCn1c2ccccc2c2cc(NC(=O)CCc3ccncc3)ccc21
half-life [25]: 0.25 h
IC50 [26]: 11 nM
IC50 [27]: 7 nM
IC50 [28]: 2 nM
bioavailability [29]: 1%
IC50 [10]: 2 nM
